Reference: ChEMBL document CHEMBL4837207, “Discovery of pyrrolo[2,3-d]pyrimidine derivatives as potent Axl inhibitors: Design, synthesis and biological evaluation” (Eur J Med Chem, 2021)

How the values were obtained:
[1] = biological target: T1, Tyrosine-protein kinase receptor UFO (Homo sapiens, UniProt P30530); assay: Inhibition of AXL (unknown origin) by ELISA
T1 sequence (P30530 whole entry): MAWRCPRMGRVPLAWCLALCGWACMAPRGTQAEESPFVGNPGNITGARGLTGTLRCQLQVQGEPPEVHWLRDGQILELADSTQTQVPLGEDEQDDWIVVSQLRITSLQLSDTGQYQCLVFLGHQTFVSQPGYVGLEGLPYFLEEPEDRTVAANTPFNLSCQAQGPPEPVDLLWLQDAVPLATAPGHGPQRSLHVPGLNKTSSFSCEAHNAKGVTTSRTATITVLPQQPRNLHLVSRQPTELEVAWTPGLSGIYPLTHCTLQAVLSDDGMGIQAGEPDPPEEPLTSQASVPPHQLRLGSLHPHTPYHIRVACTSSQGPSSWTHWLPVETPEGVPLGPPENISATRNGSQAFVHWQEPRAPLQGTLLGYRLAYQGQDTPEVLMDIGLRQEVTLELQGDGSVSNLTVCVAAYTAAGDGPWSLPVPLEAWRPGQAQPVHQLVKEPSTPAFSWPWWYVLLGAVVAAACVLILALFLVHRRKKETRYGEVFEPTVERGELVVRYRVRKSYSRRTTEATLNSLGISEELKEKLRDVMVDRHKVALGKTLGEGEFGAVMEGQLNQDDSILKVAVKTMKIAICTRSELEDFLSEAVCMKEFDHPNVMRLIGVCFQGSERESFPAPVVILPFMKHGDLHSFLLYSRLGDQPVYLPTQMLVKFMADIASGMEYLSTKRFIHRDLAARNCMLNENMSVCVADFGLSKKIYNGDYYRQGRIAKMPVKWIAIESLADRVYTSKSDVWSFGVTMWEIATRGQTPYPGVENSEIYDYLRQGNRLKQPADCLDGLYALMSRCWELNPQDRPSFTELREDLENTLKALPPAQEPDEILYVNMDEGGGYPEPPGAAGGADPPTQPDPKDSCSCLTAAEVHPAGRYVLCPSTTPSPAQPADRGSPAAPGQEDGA

[2] = biological target: Hepatocyte growth factor receptor (Homo sapiens, UniProt P08581); assay: Inhibition of c-MET (unknown origin) by ELISA
BaF3 = assay: Antiproliferative activity against mouse BaF3 stably expressing human TEL-AXL incubated for 72 hrs; type: functional, cell-based; settings: BaF3, 72 h
MKN-45 = assay: Antiproliferative activity against human MKN-45 cells incubated for 72 hrs; type: functional, cell-based; settings: MKN-45, 72 h
Procedure, shortened: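 MKN-45 cells (MET-amplified gastric carcinoma) grown in the supplier-recommended medium and serum, seeded at low density and treated the next day across a concentration range for 72 h. Proliferation read by SRB or CCK-8. IC50 obtained from a four-parameter concentration-response fit; mean ± SD of two independent assays.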

[3] = Tmax in Sprague-Dawley rat at 3 mg/kg, po via gavage measured up to 24 hrs by LC-MS analysis; type: ADME, organism-based; settings: in vivo
Procedure, shortened: (§1)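 Male Sprague-Dawley rats (n = 3) dosed once by oral gavage at 3 mg/kg as a solution in 5% DMSO/95% (0.5% CMC-Na). Blood sampled at 0.25, 0.5, 1, 2, 4, 6, 8 and 24 h, kept on wet ice, serum separated by centrifugation and stored at -20 °C. Serum levels measured by LC-MS/MS; parameters reported as means.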

[4] = Half life in Sprague-Dawley rat at 3 mg/kg, po via gavage measured up to 24 hrs by LC-MS analysis; type: ADME, organism-based; settings: in vivo; procedure, shortened: as §1
[5] = Cmax in Sprague-Dawley rat at 3 mg/kg, po via gavage measured up to 24 hrs by LC-MS analysis; type: ADME, organism-based; design: route oral, dose 3 mg/kg, time <=24; settings: in vivo; procedure, shortened: as §1
[6] = AUC (0 to infinity) in Sprague-Dawley rat at 3 mg/kg, po via gavage measured up to 24 hrs by LC-MS analysis; type: ADME, organism-based; design: route oral, dose 3 mg/kg, time <=24; settings: in vivo; procedure, shortened: as §1

Sequence of Hepatocyte growth factor receptor (P08581 whole entry): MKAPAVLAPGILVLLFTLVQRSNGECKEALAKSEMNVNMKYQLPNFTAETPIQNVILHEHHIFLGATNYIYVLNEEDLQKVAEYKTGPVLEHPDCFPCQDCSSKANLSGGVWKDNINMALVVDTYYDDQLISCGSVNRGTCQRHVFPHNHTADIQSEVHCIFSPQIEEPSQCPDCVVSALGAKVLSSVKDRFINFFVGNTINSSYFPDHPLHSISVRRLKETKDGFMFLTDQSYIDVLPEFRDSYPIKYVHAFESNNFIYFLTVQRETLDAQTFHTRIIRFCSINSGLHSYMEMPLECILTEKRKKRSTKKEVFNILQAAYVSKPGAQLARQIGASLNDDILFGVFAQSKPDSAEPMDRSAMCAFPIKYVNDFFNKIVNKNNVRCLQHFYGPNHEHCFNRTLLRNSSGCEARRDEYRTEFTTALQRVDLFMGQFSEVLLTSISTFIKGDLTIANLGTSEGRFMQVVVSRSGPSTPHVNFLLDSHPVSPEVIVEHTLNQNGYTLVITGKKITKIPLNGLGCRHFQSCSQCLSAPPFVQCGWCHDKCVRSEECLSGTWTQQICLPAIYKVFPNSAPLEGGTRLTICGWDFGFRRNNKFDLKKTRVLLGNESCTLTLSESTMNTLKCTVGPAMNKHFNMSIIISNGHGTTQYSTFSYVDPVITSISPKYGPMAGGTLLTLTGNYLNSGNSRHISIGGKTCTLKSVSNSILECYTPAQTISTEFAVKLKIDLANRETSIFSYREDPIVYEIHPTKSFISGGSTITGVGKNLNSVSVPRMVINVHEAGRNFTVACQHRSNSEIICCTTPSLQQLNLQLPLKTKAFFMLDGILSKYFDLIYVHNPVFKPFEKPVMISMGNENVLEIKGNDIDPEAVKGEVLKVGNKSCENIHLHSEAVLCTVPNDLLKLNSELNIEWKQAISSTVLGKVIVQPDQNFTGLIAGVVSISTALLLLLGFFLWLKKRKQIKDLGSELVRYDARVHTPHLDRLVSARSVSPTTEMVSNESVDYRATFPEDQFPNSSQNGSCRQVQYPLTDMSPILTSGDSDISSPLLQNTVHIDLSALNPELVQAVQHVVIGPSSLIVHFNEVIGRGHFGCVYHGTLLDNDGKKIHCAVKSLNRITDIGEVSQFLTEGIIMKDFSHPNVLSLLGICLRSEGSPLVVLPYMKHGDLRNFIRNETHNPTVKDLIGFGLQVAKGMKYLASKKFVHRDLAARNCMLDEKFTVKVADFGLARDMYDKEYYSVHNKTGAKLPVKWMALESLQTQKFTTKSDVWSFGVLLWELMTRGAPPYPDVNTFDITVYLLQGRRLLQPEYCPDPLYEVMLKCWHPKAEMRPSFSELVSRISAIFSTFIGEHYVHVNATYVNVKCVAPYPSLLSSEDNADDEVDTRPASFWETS

| SMILES | IC50 [1] [nM] | IC50 [2] [nM] | IC50 (BaF3) [nM] | IC50 (MKN-45) [nM] | Tmax [3] [h] | half-life [4] [h] | Cmax [5] [ng/mL] | AUC(0-inf) [6] [ng·h/mL] |
| --- | --- | --- | --- | --- | --- | --- | --- | --- |
| Cn1cc(-c2ccc(NC(=O)c3cn(C4CCOCC4)cc(-c4ccc(F)cc4)c3=O)cc2)c2c(N)ncnc21 | 1.1 | 13.1 |  |  |  |  |  |  |
| Cn1cc(-c2ccc(NC(=O)c3cn(CC4CCOCC4)cc(-c4ccc(F)cc4)c3=O)cc2F)c2c(N)ncnc21 | 0.8 | 2.4 | < 1 | 93.7 |  |  |  |  |
| Cn1cc(-c2ccc(NC(=O)c3cn(CC4CCOCC4)cc(-c4cccc(F)c4)c3=O)cc2)c2c(N)ncnc21 | 3 | 95.4 |  |  |  |  |  |  |
| CCCn1cc(-c2ccc(NC(=O)c3cn(CC4CCOCC4)cc(-c4ccc(F)cc4)c3=O)cc2)c2c(N)ncnc21 | 1.8 | 5.1 |  |  |  |  |  |  |
| COCCCn1cc(C(=O)Nc2ccc(-c3cn(C)c4ncnc(N)c34)cc2)c(=O)c(-c2ccc(F)cc2)c1 | > 10 | 16.7 |  |  |  |  |  |  |
| Nc1ncnc2[nH]cc(-c3cc(F)c(NC(=O)c4cn(CC5CCOCC5)cc(-c5ccc(F)cc5)c4=O)cc3F)c12 | 0.4 | 1.7 | < 1 | 29.8 | 0.83 | 1.37 | 330 | 385 |
| Nc1ncnc2[nH]cc(-c3ccc(NC(=O)c4cn(CC5CCOCC5)cc(-c5ccc(F)cc5)c4=O)cc3)c12 | 0.2 | 4.4 | < 1 | 77.9 |  |  |  |  |
| Cn1cc(-c2cc(F)c(NC(=O)c3cn(CC4CCOCC4)cc(-c4ccc(F)cc4)c3=O)cc2F)c2c(N)ncnc21 | 0.5 | 3.3 | < 1 | 53.7 |  |  |  |  |
| CC(C)n1cc(C(=O)Nc2ccc(-c3cn(C)c4ncnc(N)c34)cc2)c(=O)c(-c2ccc(F)cc2)c1 | 0.4 | 18.4 | < 1 | 85.3 |  |  |  |  |
| Cn1cc(-c2ccc(NC(=O)c3cn(CC4CCOCC4)cc(-c4ccc(C(F)(F)F)cc4)c3=O)cc2)c2c(N)ncnc21 | 0.4 | 33.1 | < 1 | 826 |  |  |  |  |
| Cn1cc(-c2ccc(NC(=O)c3cn(CC4CCCCC4)cc(-c4ccc(F)cc4)c3=O)cc2)c2c(N)ncnc21 | 2.3 | 4.8 |  |  |  |  |  |  |
| CN(C)CCn1cc(-c2ccc(NC(=O)c3cn(CC4CCOCC4)cc(-c4ccc(F)cc4)c3=O)cc2)c2c(N)ncnc21 | 2.8 | 215 |  |  |  |  |  |  |
| CN(C)C(=O)Cn1cc(C(=O)Nc2ccc(-c3cn(C)c4ncnc(N)c34)cc2)c(=O)c(-c2ccc(F)cc2)c1 | 0.5 | 18.4 | > 100 | > 1000 |  |  |  |  |
| Nc1ncnc2c1c(-c1ccc(NC(=O)c3cn(CC4CCOCC4)cc(-c4ccc(F)cc4)c3=O)cc1)cn2CCN1CCOCC1 | 2.7 | 17 |  |  |  |  |  |  |
| C[C@@H](Oc1cc(-c2cnn(C3CCNCC3)c2)cnc1N)c1c(Cl)ccc(F)c1Cl [CRIZOTINIB] |  |  |  | 15 |  |  |  |  |
| Cn1cc(-c2ccc(NC(=O)c3cn(CC4CCOCC4)cc(-c4ccc(F)cc4F)c3=O)cc2)c2c(N)ncnc21 | 0.8 | 19.8 | < 1 | 501 |  |  |  |  |
| Cn1cc(-c2ccc(NC(=O)c3cn(CC4CCOCC4)cc(-c4ccc(F)cc4)c3=O)c(F)c2)c2c(N)ncnc21 | 0.2 | 7.3 | < 1 | 210 |  |  |  |  |
| Cn1cc(-c2ccc(NC(=O)c3cn(CC4CCOCC4)cc(-c4ccc(F)cc4)c3=O)c(Cl)c2)c2c(N)ncnc21 | 3.7 | 40.5 |  |  |  |  |  |  |
| Cn1cc(-c2ccc(NC(=O)c3cn(CC4CCOCC4)cc(-c4ccc(F)cc4)c3=O)cc2)c2c(N)ncnc21 | 0.1 | 7.1 | < 1 | 248 |  |  |  |  |
| Cn1cc(C(=O)Nc2ccc(-c3cn(C)c4ncnc(N)c34)cc2)c(=O)c(-c2ccc(F)cc2)c1 | 5 | 24.5 |  |  |  |  |  |  |
| Cn1cc(-c2ccc(NC(=O)c3cn(CC4CCOCC4)cc(-c4ccc(Cl)cc4)c3=O)cc2)c2c(N)ncnc21 | 0.2 | 12.3 | < 1 | 347 |  |  |  |  |
| Cn1cc(-c2ccc(NC(=O)c3cn(CC4CCCO4)cc(-c4ccc(F)cc4)c3=O)cc2)c2c(N)ncnc21 (configuration not stated) | 1.2 | 3.1 |  |  |  |  |  |  |
| Cn1cc(-c2ccc(NC(=O)c3cn(CC4CCOCC4)cc(-c4ccccc4)c3=O)cc2)c2c(N)ncnc21 | 1 | 20.6 | < 1 | 318 |  |  |  |  |
| Cc1cc(-c2cn(C)c3ncnc(N)c23)ccc1NC(=O)c1cn(CC2CCOCC2)cc(-c2ccc(F)cc2)c1=O | 4 | 33.8 |  |  |  |  |  |  |
| Cc1nc(N)c2c(-c3ccc(NC(=O)c4cn(CC5CCOCC5)cc(-c5ccc(F)cc5)c4=O)cc3)cn(C)c2n1 | 5.1 | 159 |  |  |  |  |  |  |
